Data taken from ChEMBL document CHEMBL1151742, “Design, synthesis, and characterization of high-affinity, systemically-active galanin analogues with potent anticonvulsant activities” (J Med Chem, 2008).
The source made the active and inactive calls. The rule behind the calls is not given here.

Tests used:
[1] = Partition coefficient, log D at pH 7.4 by shake-flask method; type: physicochemical; details: octanol/water
Outline: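 Shake-flask partitioning between water-saturated n-octanol and PBS pH 7.4. Peptide (0.4 mg) was reconstituted in 1 mL PBS, or in octanol if poorly water-soluble. Octanol peptide was taken as total minus aqueous, and logD = log([octanol]/[aqueous]). Four independent preparations per analogue.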

[2] = Metabolic stability in rat serum assessed as half life at pH 7.5; type: ADME, cell-free
Outline: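 Peptide (final 20 µM) was incubated in 25% rat serum with 0.1 M Tris-HCl pH 7.5 at 37 °C, serum pre-warmed 10 min. Aliquots taken up to 8 h were quenched with 15% TCA in 40% isopropanol, held 15 min at -20 °C and centrifuged. Intact peptide was measured by reversed-phase HPLC peak area, and half-life was calculated from the disappearance.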

[3] = test system: Mus musculus; test: Anticonvulsant activity in intracerebroventricularly dosed pharmacoresistant epilepsy CF1 mouse model; type: functional
Outline: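 Intracerebroventricular injection in mice, followed by the 6 Hz seizure model (32 mA). ED50 was determined in nmole with 95% CI.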

[4] = test system: Mus musculus; test: Anticonvulsant activity in CF1 mouse assessed as inhibition of 6 Hz corneal stimulation-induced limbic seizures at 4 mg/kg, ip administered 15 mins before 6 Hz corneal stimulation; type: functional, organism-based; parameters: dose 4 mg/kg; details: Limbic system
Outline: (§1)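 Each analogue given ip at 4 mg/kg to five groups of CF-1 mice (n = 4 per group), one group per time point. Seizure challenge was 6 Hz corneal stimulation (32 mA for 3 s, corneal electrodes) at 15, 30, 60, 120 or 240 min after dosing. A mouse without a limbic seizure (jaw chomping, vibrissae twitching, forelimb clonus, Straub tail) was counted as protected.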

[5] = test system: Mus musculus; test: Anticonvulsant activity in CF1 mouse assessed as inhibition of 6 Hz corneal stimulation-induced limbic seizures at 4 mg/kg, ip administered 30 mins before 6 Hz corneal stimulation; type: functional, organism-based; parameters: dose 4 mg/kg; details: Limbic system; outline: as §1
[6] = test system: Mus musculus; test: Anticonvulsant activity in CF1 mouse assessed as inhibition of 6 Hz corneal stimulation-induced limbic seizures at 4 mg/kg, ip administered 60 mins before 6 Hz corneal stimulation; type: functional, organism-based; parameters: dose 4 mg/kg; details: Limbic system; outline: as §1
[7] = test system: Mus musculus; test: Anticonvulsant activity in CF1 mouse assessed as inhibition of 6 Hz corneal stimulation-induced limbic seizures at 4 mg/kg, ip administered 120 mins before 6 Hz corneal stimulation; type: functional, organism-based; parameters: dose 4 mg/kg; details: Limbic system; outline: as §1
[8] = test system: Mus musculus; test: Anticonvulsant activity in CF1 mouse assessed as inhibition of 6 Hz corneal stimulation-induced limbic seizures at 4 mg/kg, ip administered 240 mins before 6 Hz corneal stimulation; type: functional, organism-based; parameters: dose 4 mg/kg; details: Limbic system; outline: as §1
[9] = biological target: T1, Galanin receptor type 2 (Homo sapiens, UniProt O43603); test: Binding affinity to human GalR2
T1 sequence (O43603 whole entry): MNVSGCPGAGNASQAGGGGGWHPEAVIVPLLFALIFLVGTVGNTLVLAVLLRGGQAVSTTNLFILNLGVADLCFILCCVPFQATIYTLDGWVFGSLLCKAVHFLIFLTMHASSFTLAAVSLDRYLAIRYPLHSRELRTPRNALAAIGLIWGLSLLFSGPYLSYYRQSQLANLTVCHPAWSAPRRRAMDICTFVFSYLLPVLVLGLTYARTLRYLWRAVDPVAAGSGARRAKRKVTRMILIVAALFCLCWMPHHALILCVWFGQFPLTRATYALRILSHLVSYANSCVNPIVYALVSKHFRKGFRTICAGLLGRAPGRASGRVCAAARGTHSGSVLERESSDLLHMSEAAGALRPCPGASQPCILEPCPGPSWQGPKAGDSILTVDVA

[10] = biological target: T2, Galanin receptor type 3 (Homo sapiens, UniProt O60755); test: Binding affinity to human GalR3
T2 sequence (O60755 whole entry): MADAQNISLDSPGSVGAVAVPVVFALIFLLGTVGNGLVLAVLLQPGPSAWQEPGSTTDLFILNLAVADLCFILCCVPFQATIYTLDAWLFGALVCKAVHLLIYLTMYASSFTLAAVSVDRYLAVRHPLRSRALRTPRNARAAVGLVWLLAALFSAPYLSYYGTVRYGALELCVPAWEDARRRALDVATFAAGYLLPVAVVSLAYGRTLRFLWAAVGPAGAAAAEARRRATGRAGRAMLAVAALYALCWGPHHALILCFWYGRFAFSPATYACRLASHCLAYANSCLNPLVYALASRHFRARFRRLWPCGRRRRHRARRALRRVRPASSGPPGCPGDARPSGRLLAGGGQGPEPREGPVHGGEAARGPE

[11] = biological target: T3, Galanin receptor type 1 (Homo sapiens, UniProt P47211); test: Displacement of europium-labeled galanin from human GalR1 expressed in HEK293 EBNA cells; type: cell-based
T3 sequence (P47211 whole entry): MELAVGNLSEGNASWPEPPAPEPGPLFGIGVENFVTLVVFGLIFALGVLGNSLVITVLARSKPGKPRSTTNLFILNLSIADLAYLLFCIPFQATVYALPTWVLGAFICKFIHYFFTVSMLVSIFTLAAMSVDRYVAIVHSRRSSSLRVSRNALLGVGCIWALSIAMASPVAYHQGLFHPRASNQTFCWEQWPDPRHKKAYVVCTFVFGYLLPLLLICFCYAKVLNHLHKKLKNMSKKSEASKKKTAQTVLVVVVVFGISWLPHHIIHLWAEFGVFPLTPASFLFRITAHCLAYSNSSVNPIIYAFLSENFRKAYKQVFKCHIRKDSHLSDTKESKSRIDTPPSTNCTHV

[12] = biological target: T1, Galanin receptor type 2; test: Displacement of europium-labeled galanin from human GalR2 expressed in CHO-K1 cells; type: cell-based
[13] = test system: Mus musculus; test: Anticonvulsant activity in ip dosed CF1 mouse assessed as inhibition of 6 Hz corneal stimulation-induced limbic seizures; type: functional; details: CF1, Limbic system
[14] = Toxicity in CF1 mouse assessed as motor function by rotarod test; type: organism-based; details: in vivo

Row | logD [1] | half-life [2] [h] | Kd [9] [nM] | Kd [10] [nM] | Compound | ED50 [3] [nmol] | Activity [4] | Activity [5] | Activity [6] | Activity [7] | Activity [8] | Ki [11] [nM] | Ki [12] [nM] | ED50 [13] [mg/kg] | TD50 [14] [mg/kg]
1 | 1.55 | > 10 |  |  | CCCCCCCCCCCCCCCC(=O)NCCCC[C@H](NC(=O)[C@H](C)NC(=O)[C@H](Cc1cnc[nH]1)NC(=O)[C@@H]1CCCN1C(=O)CNC(=O)[C@H](CC(C)C)NC(=O)[C@H](CC(C)C)NC(=O)[C@H](Cc1ccc(O)cc1)NC(=O)CNC(=O)[C@H](C)NC(=O)[C@H](CO)NC(=O)[C@H](CC(N)=O)NC(=O)[C@H](CC(C)C)NC(=O)[C@@H](NC(=O)[C@H](Cc1c[nH]c2ccccc12)NC(=O)CNC)[C@@H](C)O)C(N)=O |  | inactive | inactive | inactive | inactive | inactive |  | 160 |  | 
2 |  |  | 2.3 | 69 | H-GWTLNSAGYLLGPHAVGNHRSFSDKNGLT-OH |  |  |  |  |  |  |  |  |  | 

Second part, the compound before the results:

Row | Compound | logD [1] | half-life [2] [h] | Kd [9] [nM] | Kd [10] [nM] | ED50 [3] [nmol] | Activity [4] | Activity [5] | Activity [6] | Activity [7] | Activity [8] | Ki [11] [nM] | Ki [12] [nM] | ED50 [13] [mg/kg] | TD50 [14] [mg/kg]
3 | CC(C)C[C@H](NC(=O)[C@H](CC(C)C)NC(=O)[C@H](Cc1ccc(O)cc1)NC(=O)CNC(=O)[C@H](C)NC(=O)[C@H](CO)NC(=O)[C@H](CC(N)=O)NC(=O)[C@H](CC(C)C)NC(=O)[C@@H](NC(=O)[C@H](Cc1c[nH]c2ccccc12)NC(=O)CN)[C@@H](C)O)C(=O)NCC(=O)N1CCC[C@H]1C(=O)N[C@@H](Cc1cnc[nH]1)C(=O)N[C@@H](C)C(=O)N[C@H](C(N)=O)C(C)C | 0.66 | 0.13 |  |  | 1.7 | inactive | inactive | inactive | inactive | inactive |  |  |  | 
4 | CSCC[C@H](NC(=O)[C@H](CC(C)C)NC(=O)CNC(=O)[C@H](Cc1ccccc1)NC(=O)[C@H](Cc1ccccc1)NC(=O)[C@H](CCC(N)=O)NC(=O)[C@H](CCC(N)=O)NC(=O)[C@@H]1CCCN1C(=O)CNC(=O)[C@H](CC(C)C)NC(=O)[C@H](CC(C)C)NC(=O)[C@H](Cc1ccc(O)cc1)NC(=O)CNC(=O)[C@H](C)NC(=O)[C@H](CO)NC(=O)[C@H](CC(N)=O)NC(=O)[C@H](CC(C)C)NC(=O)[C@@H](NC(=O)[C@H](Cc1c[nH]c2ccccc12)NC(=O)CN)[C@@H](C)O)C(N)=O [GALANTIDE] |  |  | 1 | 40 |  |  |  |  |  |  |  |  |  | 
5 | CCCCCCCCCCCCCCCC(=O)NCCCC[C@H](NC(=O)[C@H](CCCCN)NC(=O)[C@H](CCCCN)NC(=O)[C@H](CC(C)C)NC(=O)[C@H](CC(C)C)NC(=O)[C@H](Cc1ccc(O)cc1)NC(=O)CNC(=O)[C@H](C)NC(=O)[C@H](CO)NC(=O)[C@H](CC(N)=O)NC(=O)[C@H](CC(C)C)NC(=O)[C@@H](NC(=O)[C@H](Cc1c[nH]c2ccccc12)NC(=O)CNC)[C@@H](C)O)C(=O)N[C@@H](CCCCN)C(N)=O |  | > 10 |  |  |  |  | Active | Active |  | inactive | 306 | 1320 |  | 
6 | CC(C)C[C@H](NC(=O)[C@H](CC(C)C)NC(=O)[C@H](Cc1ccc(O)cc1)NC(=O)CNC(=O)[C@H](C)NC(=O)[C@H](CO)NC(=O)[C@H](CC(N)=O)NC(=O)[C@H](CC(C)C)NC(=O)[C@@H](NC(=O)[C@H](Cc1c[nH]c2ccccc12)NC(=O)CN)[C@@H](C)O)C(=O)NCC(=O)N1CCC[C@H]1C(=O)N1CCC[C@H]1C(=O)N1CCC[C@H]1C(=O)NCC(=O)N[C@@H](Cc1ccccc1)C(=O)N[C@@H](CO)C(=O)N1CCC[C@H]1C(=O)N[C@@H](Cc1ccccc1)C(=O)N[C@@H](CCCN=C(N)N)C(N)=O |  |  | 2 | 15 |  |  |  |  |  |  |  |  |  | 
7 | CNCC(=O)N[C@@H](Cc1c[nH]c2ccccc12)C(=O)N[C@H](C(=O)N[C@@H](CC(C)C)C(=O)N[C@@H](CC(N)=O)C(=O)N[C@@H](CO)C(=O)N[C@@H](C)C(=O)NCC(=O)N[C@@H](Cc1ccc(O)cc1)C(=O)N[C@@H](CC(C)C)C(=O)N[C@@H](CC(C)C)C(=O)NCC(=O)N1CCC[C@H]1C(=O)N[C@@H](CCCCN)C(=O)N[C@@H](CCCCN)C(=O)N[C@@H](CCCCN)C(=O)N[C@@H](CCCCN)C(N)=O)[C@@H](C)O | 0.4 | 4.6 |  |  |  | inactive |  |  | inactive | inactive | 0.4 | 24 |  | 
8 | CCCCCCCCCCCCCCCC(=O)NCCCC[C@H](NC(=O)[C@H](CCCCN)NC(=O)[C@H](CCCCN)NC(=O)[C@@H]1CCCN1C(=O)CNC(=O)[C@H](CC(C)C)NC(=O)[C@H](CC(C)C)NC(=O)[C@H](Cc1ccc(O)cc1)NC(=O)CNC(=O)[C@H](C)NC(=O)[C@H](CO)NC(=O)[C@H](CC(N)=O)NC(=O)[C@H](CC(C)C)NC(=O)[C@@H](NC(=O)[C@H](Cc1c[nH]c2ccccc12)NC(=O)CNC)[C@@H](C)O)C(=O)N[C@@H](CCCCN)C(N)=O | 1.26 | 9.4 |  |  |  |  | Active | Active | Active | inactive |  | 51.5 | 0.8 | 21
